Calls of active or inactive are those of the source. The rule behind the calls is not given here.
Columns and labels:
[1] = Antioxidant activity assessed as protection against AAPH-induced pBR322 plasmid DNA strand open circular form at 11 to 45 uM after 4 hrs by agarose gel electrophoresis; assay type: functional
Summary of the method: (§1)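 pBR 322 plasmid DNA incubated with AAPH (10 mM final) at 37 °C for 4 h, with or without antioxidant (0.35-45 μM final). Samples then run on agarose electrophoresis. Protection was judged from the supercoiled (S) band intensity against a control without AAPH. AAPH converts the DNA to the open circular (O) form.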

[2] = Antioxidant activity assessed as protection against AAPH-induced pBR322 plasmid DNA strand open circular form at <5 uM after 4 hrs by agarose gel electrophoresis; assay type: functional; summary of the method: as §1
[3] = Prooxidant effect on Cu2+-induced pBR322 DNA damage at 3 to 45 uM after 1 hr; assay type: functional
[4] = Antioxidant activity assessed as protection against AAPH-induced pBR322 plasmid DNA strand open circular form at 5 uM after 4 hrs by agarose electrophoresis; assay type: functional; summary of the method: as §1
[5] = Antioxidant activity against linoleic acid assessed as inhibition of beta-carotene bleaching at 12 uM after 180 mins; assay type: functional; set-up: scale not given: the % may be the effect or the level left
Summary of the method: (§2)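 Linoleic acid/β-carotene emulsion held at 50 °C for 180 min with antioxidant across a range of concentrations. Bleaching of β-carotene followed as A470. % A470 = (sample A470 at 180 min / at 0 min ×100) minus the same ratio for a no-antioxidant control.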

[6] = Prooxidant effect on Cu2+-induced pBR322 DNA damage at 0.35 to 45 uM after 1 hr; assay type: functional
Summary of the method: (§3)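 Pro-oxidant test: pBR322 plasmid incubated with 10 μM Cu2+ at 37 °C for 1 h with compound at final 0.35–45 μM. DNA damage judged by agarose gel electrophoresis.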

[7] = tested on: Radical scavenging activity; test: Antioxidant activity assessed as DPPH free radical scavenging activity within 1 mins; assay type: functional
[8] = Antioxidant activity assessed as protection against AAPH-induced pBR322 plasmid DNA strand open circular form at 0.35 to 45 uM after 4 hrs by agarose gel electrophoresis; assay type: functional
Summary of the method: (§4)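 pBR322 plasmid DNA incubated with AAPH (final 10 mM) at 37 °C for 4 h, with or without antioxidant at final 0.35–45 μM. Agarose electrophoresis then compares supercoiled and open circular band intensities with a no-AAPH control.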

[9] = Antioxidant activity assessed as inhibition of AAPH-induced lipid peroxidation in human plasma LDL after 18 hrs by gel electrophoresis; assay type: functional, cell-free
Summary of the method: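 LDL oxidized with 10 mM AAPH for 18 h at 37 °C, with or without antioxidant. Azo initiator used instead of Cu2+ so that metal pro-oxidant effects are avoided. Read-out is anodic migration on agarose gel, with AAPH-oxidized LDL set as 100% migration.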

[10] = Antioxidant activity against linoleic acid assessed as inhibition of beta-carotene bleaching after 180 mins; assay type: functional; summary of the method: as §2
[11] = tested on: Radical scavenging activity; test: Antioxidant activity assessed as DPPH free radical scavenging activity within 10 mins; assay type: functional
[12] = Antioxidant activity assessed as protection against AAPH-induced pBR322 plasmid DNA strand open circular form at >= 45 uM after 4 hrs by agarose gel electrophoresis; assay type: functional; summary of the method: as §4
[13] = Prooxidant effect on Cu2+-induced pBR322 DNA damage at 25 to 45 uM after 1 hr; assay type: functional; settings: 23 and 45 uM; in the assay text read “23 and 45 uM” for “25 to 45 uM”; summary of the method: as §3

O=c1c(O)c(-c2ccc(O)c(O)c2)oc2cc(O)cc(O)c12
Activity [1]: Active
Activity [2]: inactive
Activity [3]: Active
Activity [4]: inactive

NCc1ccc(CN)cc1
Activity [5]: 16%

Cc1c(C)c2c(c(C)c1O)CCC(C)(C(=O)O)O2 (centres undefined) [TROLOX]
Activity [6]: Active
IC50 [7]: 27.6 µM
Activity [8]: inactive

COc1cc(CN(Cc2ccc(CN(Cc3cc(I)c(O)c(OC)c3)Cc3cc(I)c(O)c(OC)c3)cc2)Cc2cc(I)c(O)c(OC)c2)cc(I)c1O
Activity [9]: Dose-dependent effect
Activity [10]: Active
Activity [8]: inactive

COc1cc(C=O)ccc1O [VANILLIN]
IC50 [11]: > 100 µM
Activity [9]: inactive
Activity [5]: < 5%
Activity [6]: inactive

COc1cc(CN(Cc2ccc(CN(Cc3cc(OC)c(O)c(OC)c3)Cc3cc(OC)c(O)c(OC)c3)cc2)Cc2cc(OC)c(O)c(OC)c2)cc(OC)c1O
Activity [9]: Dose-dependent effect
Activity [10]: Active
Activity [1]: Active
Activity [2]: inactive
Activity [3]: Active
Activity [4]: Active

COc1cc(C=O)cc(OC)c1O [SYRINGALDEHYDE]
IC50 [11]: > 100 µM
Activity [9]: inactive
Activity [5]: 12%
Activity [6]: inactive

COc1cc(CN(Cc2ccc(CN(Cc3ccc(O)c(OC)c3)Cc3ccc(O)c(OC)c3)cc2)Cc2ccc(O)c(OC)c2)ccc1O
Activity [9]: Dose-dependent effect
Activity [10]: Active
Activity [12]: Active
Activity [13]: Active

From ChEMBL document CHEMBL1156109, “Synthesis and antioxidant properties of dendritic polyphenols” (Bioorg Med Chem Lett, 2009)
